ChEMBL document CHEMBL1132241, “Novel multidrug resistance reversal agents” (J Med Chem, 1999)

Key:
[1] = In vitro concentration at which 50% of human colon carcinoma cells (S1-B1-20) resistant to bisantrene have survived; type: ADME, cell-based, S1B1-20; details: S1-B1-20 human colon carcinoma cells resistant to bisantrene, read-out: LD50 (the source's name)
Outline: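 S1-B1-20 cells (LS 174 T-derived S1 clone selected in bisantrene over 12–16 weeks), trypsinized, 20 000 cells/well. Test agent alone in DMSO (≤0.1% final), 0.1–80 µM, 3 days at 37 °C, 7% CO2. Survival by sulforhodamine B read at 540 nm versus untreated cells. Two to four measurement sets were made, and the value is the concentration giving 50% survival from a best-fit curve.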

[2] = system: S1B1-20; test: In vitro concentration required to inhibit tumor activity on subclone of human colon carcinoma cells (S1-B1-20) resistant to bisantrene; type: functional, cell-based
Outline: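 S1-B1-20 cells (S1 clone of LS 174 T, selected in bisantrene over 12–16 weeks) plated at 20 000 cells/well with or without 20 μM bisantrene, plus test agent 0.1–80 μM from DMSO stock (final DMSO ≤0.1%). 3 days, 37 °C, 7% CO2. Survival by sulforhodamine B at 540 nm. IC50 from best-fit curve of difference score (survival alone minus survival with bisantrene) at 50; 2–4 sets of measurements.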

[3] = Partition coefficient (logP); type: physicochemical; details: octanol/water
[4] = system: Mus musculus; test: Relative tumor growth inhibition against human epidermoid carcinoma KB/8.5 implanted subcutaneously only in mice at 8 mg/kg (DOX); type: functional; details: route subcutaneous
Outline: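 KB/8.5 cells grown in RPMI 1640 with 5% fetal calf serum plus colchicine (10 ng/mL), which was removed for two passages. 8 × 10^6 cells were then implanted sc in athymic nude mice. At 100-300 mg tumor mass, mice were grouped 5-10/group. Doxorubicin was given as a single iv dose (8 mg/kg). Tumor mass was measured on day 14, and relative growth was compared with saline control.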

[5] = system: Mus musculus; test: Percent tumor growth inhibition against human epidermoid carcinoma KB/8.5 implanted subcutaneously in mice at 200 mg/kg of compound along with 8 mg/kg (DOX ) was determined; type: functional
Outline: (§1)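 Athymic nude mice bearing sc KB/8.5 tumors (8×10^6 cells, colchicine withdrawn for two passages), grouped at 100–300 mg tumor mass, 5–10 mice/group. Doxorubicin 8 mg/kg given once iv; reversal agent or placebo given sc 2 h before and 2 h after. Tumor mass on day 14 used for relative tumor growth versus doxorubicin alone; Student t-test on log RTG.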

[6] = system: Mus musculus; test: Percent tumor growth inhibition against human epidermoid carcinoma KB/8.5 implanted subcutaneously in mice at 100 mg/kg of compound along with 8 mg/kg (DOX ) was determined; type: functional; outline: as §1

## COc1ccc(C(C#N)(Cc2cccc(CN3CCc4cc(OC)c(OC)cc4C3)c2)Sc2ccc(C)cc2)cc1OC (stereo not drawn)
[1]
  CC50: 23.3 µM
[2]; Homo sapiens, S1B1-20
  IC50: 2.19 µM
[3]; read-out: logP
  logP: 5.91

## COc1ccc(C(C#N)(CCCCCN2CCc3cc(OC)c(OCc4ccccc4)cc3C2)Sc2ccc(C)cc2)cc1OC (stereo not drawn)
[1]
  CC50: 40 µM
[2]; Homo sapiens, S1B1-20
  IC50: 0.85 µM
[3]; read-out: logP
  logP: 7.95
[4]
  Relative tumor growth: 100
[5]
  TGI: 71%

## COc1cc2c(cc1O)CN(CCCCCC(C#N)(SC1CCCCC1)c1ccc(OC)c(OC)c1)CC2 (stereo not drawn)
[3]; read-out: logP
  logP: 6

## COc1ccc2c(c1)CCN(CCCCCC(Sc1ccc(C)cc1)c1ccc(OC)c(OC)c1)C2 (stereo not drawn)
[1]
  CC50: 22.2 µM
[2]; Homo sapiens, S1B1-20
  IC50: 3.09 µM
[3]; read-out: logP
  logP: 7.88

## COc1cc2c(cc1OC)CN(CCCCCCC(Sc1ccc(C)cc1)c1ccc(F)cc1)CC2 (stereo not drawn)
[1]
  CC50: 27 µM
[2]; Homo sapiens, S1B1-20
  IC50: 2.7 µM
[3]; read-out: logP
  logP: 8.63

## COc1ccc(C(C#N)(CCCCN2CCc3cc(OC)c(OC)cc3C2)Sc2ccc(C)cc2)cc1OC.ClCCl (stereo not drawn)
[3]
  logP: 5.65

## COc1ccc(C(C#N)(CCCCCN2CCc3cc(OC)c(OC)cc3C2)SC2CCCCC2)cc1OC (stereo not drawn)
[1]
  CC50: 14 µM
[2]; Homo sapiens, S1B1-20
  IC50: 0.46 µM
[3]; read-out: logP
  logP: 6.28
[6]
  TGI: 69%
[4]
  Relative tumor growth: 67

## COc1ccc(C(C#N)(CCCCCN2CCc3cc(OC)c(OCCn4ccnc4)cc3C2)SC2CCCCC2)cc1OC (stereo not drawn)
[1]
  CC50: 8.39 µM
[2]; Homo sapiens, S1B1-20
  IC50: 0.96 µM
[3]; read-out: logP
  logP: 5.96

## COc1cc2c(cc1OC)CN(CCCCCC(Sc1ccc(C)cc1)c1ccc(OC(F)(F)F)cc1)CC2 (stereo not drawn)
[1]
  CC50: 16.9 µM
[2]; Homo sapiens, S1B1-20
  IC50: 2.07 µM
[3]; read-out: logP
  logP: 8.44
[6]
  TGI: 51%
[4]
  Relative tumor growth: 100

## COc1ccc(C(CCCCCN2CCc3cc(OC)c(OC)cc3C2)SC2CCCCC2)cc1OC (stereo not drawn)
[1]
  CC50: 16.1 µM
[2]; Homo sapiens, S1B1-20
  IC50: 0.73 µM
[3]; read-out: logP
  logP: 7.33
[6]
  TGI: 57%
[4]
  Relative tumor growth: 67

## CCCCCSC(CCCCCN1CCc2cc(OC)c(OC)cc2C1)c1ccc(OC)c(OC)c1 (stereo not drawn)
[1]
  CC50: 16.3 µM
[2]; Homo sapiens, S1B1-20
  IC50: 0.5 µM
[3]; read-out: logP
  logP: 5.66

## COc1ccc(C(C#N)(CC#CCCN2CCc3cc(OC)c(OC)cc3C2)Sc2ccc(C)cc2)cc1OC (stereo not drawn)
[1]
  CC50: 36 µM
[2]; Homo sapiens, S1B1-20
  IC50: 0.97 µM
[3]; read-out: logP
  logP: 5.52

## COc1cc2c(cc1O)CN(CCCCCC(C#N)(Sc1ccc(C)cc1)c1ccc(OC)c(OC)c1)CC2 (stereo not drawn)
[1]
  CC50: 24.9 µM
[2]; Homo sapiens, S1B1-20
  IC50: 3.11 µM
[3]; read-out: logP
  logP: 5.9

## COc1cc2c(cc1OC)CN(CCCCCCC(Sc1ccc(C)cc1)c1ccc(OC)c(OCCCl)c1)CC2 (stereo not drawn)
[1]
  CC50: 10.3 µM
[2]; Homo sapiens, S1B1-20
  IC50: 0.96 µM
[3]; read-out: logP
  logP: 8.54

## COc1cc2c(cc1O)CN(CCCCCC(C#N)(Sc1ccc(C)cc1)c1ccc(OC)c(OC)c1)C2 (stereo not drawn)
[3]; read-out: logP
  logP: 5.78

## COc1ccc(C(C#N)(CCCN2CCc3cc(O)c(O)cc3C2C)Sc2ccc(C)cc2)cc1OC (stereo not drawn)
[2]; Homo sapiens, S1B1-20
  IC50: 4.7 µM
[3]; read-out: logP
  logP: 4.92

## COc1ccc(C(CCCCCCN2Cc3cc(OC)c(OC)cc3C2)Sc2ccc(C)cc2)cc1OC (stereo not drawn)
[1]
  CC50: 22.1 µM
[2]; Homo sapiens, S1B1-20
  IC50: 1.84 µM
[3]; read-out: logP
  logP: 7.32
[6]
  TGI: 60%
[4]
  Relative tumor growth: 75

## COc1ccc(C(C#N)(CCCCCN2Cc3cc(Cl)c(Cl)cc3C2)Sc2ccc(C)cc2)cc1OC (stereo not drawn)
[2]; Homo sapiens, S1B1-20
  IC50: 10.5 µM
[3]; read-out: logP
  logP: 7.4
[4]
  Relative tumor growth: 57
[5]
  TGI: 94%

## COc1ccc(C(CCCCCN2CCc3cc4c(cc3C2)OCO4)Sc2ccc(C)cc2)cc1OC (stereo not drawn)
[1]
  CC50: 24.9 µM
[3]; read-out: logP
  logP: 7.31
[4]
  Relative tumor growth: 100
[5]
  TGI: 57%

## COc1ccc(C(C#N)(CCCCCN2Cc3cc(OC)c(OCCCl)cc3C2)Sc2ccc(C)cc2)cc1OC (stereo not drawn)
[3]; read-out: logP
  logP: 6.14

## COc1ccc(C(CCCCCN2CCc3cc(OC)c(OC)cc3C2)SC(C)(C)C)cc1OC (stereo not drawn)
[1]
  CC50: 76.8 µM
[2]; Homo sapiens, S1B1-20
  IC50: 3.58 µM
[3]; read-out: logP
  logP: 6.54
[4]
  Relative tumor growth: 67
[5]
  TGI: 53%

## COc1ccc(C(CCCCCN2CCc3cc(OC)c(OC)cc3C2)SCc2ccccc2)cc1OC (stereo not drawn)
[1]
  CC50: 15.1 µM
[2]; Homo sapiens, S1B1-20
  IC50: 1.98 µM
[3]; read-out: logP
  logP: 6.63
[6]
  TGI: 68%
[4]
  Relative tumor growth: 77

## COc1ccc(C(C#N)(CCCCCN2CCc3cc(OC)c(OCCCl)cc3C2)SC2CCCCC2)cc1OC (stereo not drawn)
[3]; read-out: logP
  logP: 6.87

## COc1ccc(C(CCCCCCN2CCc3cc(OC)c(OC)cc3C2)Sc2ccc(C)cc2)cc1O (stereo not drawn)
[1]
  CC50: 13.1 µM
[2]; Homo sapiens, S1B1-20
  IC50: 0.84 µM
[3]; read-out: logP
  logP: 7.67
[4]
  Relative tumor growth: 75
[5]
  TGI: 54%

## COc1ccc(C(C#N)(CCCCCN2CCc3cc(OC)c(OC)cc3C2)Sc2ccccn2)cc1OC (stereo not drawn)
[1]
  CC50: 50.8 µM
[2]; Homo sapiens, S1B1-20
  IC50: 2.12 µM
[3]; read-out: logP
  logP: 4.72

## COc1ccc(C(CCCCCCN2CCc3cc(OC)c(OC)cc3C2)Sc2ccc(C)cc2)cc1OC (stereo not drawn)
[1]
  CC50: 13.2 µM
[2]; Homo sapiens, S1B1-20
  IC50: 0.9 µM
[3]; read-out: logP
  logP: 7.95
[6]
  TGI: 64%
[4]
  Relative tumor growth: 45

## COc1ccc(C(CCCCCCN2CCc3cc(OC)c(OC)c(OC)c3C2)Sc2ccc(C)cc2)cc1OC (stereo not drawn)
[1]
  CC50: 14 µM
[2]; Homo sapiens, S1B1-20
  IC50: 0.7 µM
[3]; read-out: logP
  logP: 7.38
[6]
  TGI: 54%
[4]
  Relative tumor growth: 64

## COc1ccc(C(C#N)(CCCCCN2CCc3cc(OC)c(OCCN(C)C)cc3C2)Sc2ccc(C)cc2)cc1OC (stereo not drawn)
[1]
  CC50: 6.68 µM
[3]; read-out: logP
  logP: 6.1

## COc1ccc(C(C#N)(CCCCCN2Cc3cc(OC)c(OCCn4ccnc4)cc3C2)Sc2ccc(C)cc2)cc1OC (stereo not drawn)
[1]
  CC50: 8.37 µM
[2]; Homo sapiens, S1B1-20
  IC50: 0.5 µM
[3]; read-out: logP
  logP: 5.23

## COc1cc2c(cc1OC)CN(CCCCCCC(Sc1ccc(C)cc1)c1ccc(OC)c(O[Si](C)(C)C(C)(C)C)c1)CC2 (stereo not drawn)
[1]
  CC50: 49.1 µM
[2]; Homo sapiens, S1B1-20
  IC50: 10.7 µM
[3]
  logP: 11.68

## COc1ccc(C(C#N)(CCCCN2CCc3cc(OC)c(OC)cc3C2)Sc2ccc(C)cc2)cc1OC (stereo not drawn)
[1]
  CC50: 41.8 µM
[2]; Homo sapiens, S1B1-20
  IC50: 0.62 µM
[3]; read-out: logP
  logP: 5.65

## COc1ccc(C(CCCN2CCc3cc(OC)c(OC)cc3C2)Sc2ccc(C)cc2)cc1OC (stereo not drawn)
[1]
  CC50: 25.8 µM
[2]; Homo sapiens, S1B1-20
  IC50: 1.23 µM
[3]; read-out: logP
  logP: 6.36

## COc1cc2c(cc1OC)CN(CCCCCC(Sc1ccc(C)cc1)c1ccc3c(c1)OCO3)CC2 (stereo not drawn)
[1]
  CC50: 15.9 µM
[2]; Homo sapiens, S1B1-20
  IC50: 0.5 µM
[3]; read-out: logP
  logP: 7.31
[4]
  Relative tumor growth: 100
[5]
  TGI: 39%

## CCC(CCCCCN1CCc2cc(OC)c(OC)cc2C1)(Sc1ccc(C)cc1)c1ccc(OC)c(OC)c1 (stereo not drawn)
[1]
  CC50: 11.8 µM
[2]; Homo sapiens, S1B1-20
  IC50: 1.23 µM
[3]; read-out: logP
  logP: 8.34
[6]
  TGI: 72%
[4]
  Relative tumor growth: 77

## COc1cc2c(cc1OC)CN(CCCCCCC(Sc1ccc(C)cc1)c1ccc(OC)c(OCCn3ccnc3)c1)CC2 (stereo in doubt; 37b)
[1]
  CC50: 5.52 µM
[2]; s1b1-20
  IC50: 0.69 µM
[3]; read-out: logP
  logP: 7.63
[6]
  TGI: 67%
[4]; 8 mg/kg
  Relative tumor growth: 72

## COc1ccc(C(C#N)(CCCCCN2Cc3cc(OC)c(OC)cc3C2)SC2CCCCC2)cc1OC (stereo in doubt; 46)
[1]
  CC50: 11.8 µM
[2]; Homo sapiens, S1B1-20
  IC50: 0.26 µM
[3]; read-out: logP
  logP: 5.65

## COc1ccc(C(C#N)(CCCCCN2CCc3cc(OC)c(OCCn4ccnc4)cc3C2)Sc2ccc(C)cc2)cc1OC (stereo in doubt; 48)
[1]
  CC50: 11.6 µM
[2]; Homo sapiens, S1B1-20
  IC50: 0.53 µM
[3]; read-out: logP
  logP: 5.86

## COc1ccc(CCN(C)CCCC(C#N)(c2ccc(OC)c(OC)c2)C(C)C)cc1OC (stereo not drawn) [VERAPAMIL]
[2]; Homo sapiens, S1B1-20
  IC50: 17.3 µM
